# Data taken from ChEMBL document CHEMBL3580561, “Mitigation of Acetylcholine Esterase Activity in the 1,7-Diazacarbazole Series of Inhibitors of Checkpoint Kinase 1” (J Med Chem, 2015).
# Columns and labels:
# [1] = Clearance in Beagle dog at 1 mg/kg, iv solution at pH 4.5; type: ADME, organism-based, Canis lupus familiaris; conditions: in vivo
# [2] = Oral bioavailability in Beagle dog at 2 mg/kg suspension at pH 6.5; type: ADME, organism-based, Canis lupus familiaris; conditions: in vivo
# HT-29 [3] = experiment: Cytotoxicity against human HT-29 cells assessed as 10-fold reduction of gemcitabine IC50 after 72 hrs by Isobologram assay relative to untreated control; type: functional
# Procedure, shortened: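 HT-29 cells exposed 72 h to a range of gemcitabine hydrochloride concentrations, alone or combined with varying ChK1 inhibitor concentrations. Viability read by CellTiter-Glo luminescence. […] Synergy judged by combination index or Bliss independence analysis.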
# [4] = Volume of distribution at steady state in Sprague-Dawley rat at 1 mg/kg, iv solution at pH 4.5; type: ADME, organism-based; conditions: in vivo, read-out: Vdss
# [5] = Clearance in Sprague-Dawley rat at 1 mg/kg, iv solution at pH 4.5; type: ADME, organism-based; conditions: in vivo
# [6] = Cmax in cynomolgus monkey at 2 mg/kg, po suspension at pH 6.5; type: ADME, organism-based, Macaca fascicularis; design: dose 2 mg/kg, route oral; conditions: in vivo
# [7] = Volume of distribution at steady state in CD1 mouse at 1 mg/kg, iv solution at pH 4.5; type: ADME, organism-based; conditions: in vivo, read-out: Vdss
# [8] = Oral bioavailability in cynomolgus monkey at 2 mg/kg suspension at pH 6.5; type: ADME, organism-based, Macaca fascicularis; conditions: in vivo
# HT-29 [9] = experiment: Cytotoxicity against human HT-29 cells assessed as 10-fold reduction of gemcitabine IC50 after 72 hrs by Isobologram assay; type: functional; conditions: HT-29, 72 h
# Procedure, shortened: (§1)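 HT-29 cells exposed 72 h to a range of gemcitabine concentrations, alone or combined with a range of ChK1 inhibitor concentrations. Viability read by CellTiter-Glo luminescence. […] Synergy assessed by combination index or Bliss independence.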
# Acetylcholinesterase = Acetylcholinesterase (Homo sapiens, UniProt P22303); experiment: Inhibition of human acetylcholine esterase by horseradish peroxidase-coupled fluorescence assay
# Procedure, shortened: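 Human AChE at 0.006 U/ml, with 0.25 μM acetylcholine chloride, 0.06 U/ml choline oxidase, 0.05 U/ml horseradish peroxidase and 200 μM Amplex Red, in proprietary buffer with test compound. Incubated 30 min at 25 °C. Fluorescence read.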
# Mus musculus [10] = experiment: Toxicity in human HT-29 cells xenografted in NCr nude mouse assessed as body weight change measured after four cycles with 60 mg/kg, ip gemcitabine at four day intervals at 50 mg/kg, po; type: organism-based; conditions: in vivo
# Procedure, shortened: (§2)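 NCr nude mice aged 8–12 weeks were inoculated with 5×10^6 HT-29 cells in HEPES-buffered saline:Matrigel 50:50. At 125–250 mm³, tumors were split into volume-matched cohorts (n=5 or 10). Gemcitabine in saline was given i.p., and the inhibitor as an MCT suspension by oral gavage 24 h later. Tumor volume and body weight were monitored. %TGI was derived by linear mixed-effect modeling, with two-way ANOVA/Tukey for p-values.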
# [11] = Volume of distribution at steady state in cynomolgus monkey at 1 mg/kg, iv solution at pH 4.5; type: ADME, organism-based, Macaca fascicularis; conditions: in vivo, read-out: Vdss
# [12] = AUC in Sprague-Dawley rat at 5 mg/kg, po suspension at pH 6.5; type: ADME, organism-based; conditions: in vivo
# [13] = Plasma protein binding in Sprague-Dawley rat; type: ADME, cell-free; conditions: read-out: PPB (converted)
# [14] = biological target: T1, Serine/threonine-protein kinase Chk1 (Homo sapiens, UniProt O14757); experiment: Inhibition of human recombinant Chk1 using biotinylated AKT substrate after 30 mins by Alphascreen biochemical assay
# T1 sequence (O14757 whole entry): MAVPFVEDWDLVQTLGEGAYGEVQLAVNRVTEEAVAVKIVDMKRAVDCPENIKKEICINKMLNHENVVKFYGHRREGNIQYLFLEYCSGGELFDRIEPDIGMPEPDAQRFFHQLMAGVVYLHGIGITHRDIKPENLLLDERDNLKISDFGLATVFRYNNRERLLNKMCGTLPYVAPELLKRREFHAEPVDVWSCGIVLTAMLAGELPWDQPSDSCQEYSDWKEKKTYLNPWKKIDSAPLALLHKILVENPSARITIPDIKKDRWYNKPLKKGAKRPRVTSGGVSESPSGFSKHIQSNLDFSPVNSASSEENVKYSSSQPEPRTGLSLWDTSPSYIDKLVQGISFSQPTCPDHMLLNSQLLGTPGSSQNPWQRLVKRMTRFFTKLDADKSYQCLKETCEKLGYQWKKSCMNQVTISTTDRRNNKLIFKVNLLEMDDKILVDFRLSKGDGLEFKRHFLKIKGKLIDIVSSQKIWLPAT
# [15] = AUC in Beagle dog at 2 mg/kg, po suspension at pH 6.5; type: ADME, organism-based, Canis lupus familiaris; conditions: in vivo
# Mus musculus [16] = experiment: (§3) Oral bioavailability in CD1 mouse at 5 mg/kg suspension at pH 6.5; type: ADME, organism-based; conditions: mouse, in vivo, pH 6.5, 5 mg/kg
# [17] = Clearance in cynomolgus monkey at 1 mg/kg, iv solution at pH 4.5; type: ADME, organism-based, Macaca fascicularis; conditions: in vivo
# [18] = Volume of distribution at steady state in Beagle dog at 1 mg/kg, iv solution at pH 4.5; type: ADME, organism-based, Canis lupus familiaris; conditions: in vivo, read-out: Vdss
# [19] = AUC in cynomolgus monkey at 2 mg/kg, po suspension at pH 6.5; type: ADME, organism-based, Macaca fascicularis; conditions: in vivo
# [20] = biological target: T1, Serine/threonine-protein kinase Chk1; experiment: Inhibition of CHK1 in human HT29 cells assessed as phosphorylation of histone H3 after 24 hrs by checkpoint abrogation cellular assay; type: cell-based, HT-29
# HT-29 [21] = experiment: Potentiation of 60 mg/kg gemcitabine-induced anticancer activity in human HT-29 cells xenografted in po treated mouse assessed as increase in gammaH2AX by Western blot analysis; type: functional, organism-based
# Procedure, shortened: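 HT-29 xenograft mice (n=4 per randomized group) got gemcitabine 60 mg/kg or saline. After 24 h they received an oral inhibitor dose in MCT (0.5% methylcellulose/0.2% Tween 80) or vehicle. Tumors were excised 16 h later, flash-frozen and lysed. Western blots (25 μg/lane) were probed for pS139 H2AX and total H2AX with IR-dye detection. The γH2AX:total ratio is expressed as fold-change from the gemcitabine-only group mean.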
# [22] = Plasma protein binding in cynomolgus monkey; type: ADME, cell-free, Macaca fascicularis; conditions: read-out: PPB (converted)
# HT-29 [23] = experiment: Cytotoxicity against human HT-29 cells after 72 hrs by CellTiter-Glo luminescent assay; type: functional; conditions: HT-29, 72 h; procedure, shortened: as §1
# [24] = Cmax in Beagle dog at 2 mg/kg, po suspension at pH 6.5; type: ADME, organism-based, Canis lupus familiaris; design: dose 2 mg/kg, route oral; conditions: in vivo
# Mus musculus [25] = experiment: (§4) AUC in CD1 mouse at 5 mg/kg, po suspension at pH 6.5; type: ADME, organism-based; conditions: mouse, in vivo, pH 6.5, 5 mg/kg
# HT-29 [26] = experiment: Potentiation of gemcitabine-induced anticancer activity in human HT-29 cells xenografted in NCr nude mouse assessed as reduction in tumor volume measured after four cycles with 60 mg/kg, ip gemcitabine at four day intervals at 50 mg/kg, po; type: functional; design: scale not given: the % may be the effect or the level left
# Procedure, shortened: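 NCr nude mice, 8–12 weeks old, inoculated with 5×10^6 HT-29 cells in HEPES-buffered saline:Matrigel 50:50. Volume-matched cohorts formed at 125–250 mm³. Gemcitabine 60 mg/kg given i.p. in saline. Inhibitor given orally in 0.5% methylcellulose/0.2% Tween 80 suspension 24 h later. Four cycles at four-day intervals. Tumor volume monitored. %TGI by linear mixed-effect modeling; two-way ANOVA with Tukey test.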
# HT-29 [27] = experiment: Potentiation of gemcitabine-induced anticancer activity in human HT-29 cells xenografted in po treated NCr nude mouse assessed as reduction in tumor volume measured after four cycles with 60 mg/kg, ip gemcitabine at four day intervals; type: functional, organism-based; procedure, shortened: as §2
# [28] = Plasma protein binding in Beagle dog; type: ADME, cell-free, Canis lupus familiaris; conditions: read-out: PPB (converted)
# [29] = Cmax in CD1 mouse at 5 mg/kg, po suspension at pH 6.5; type: ADME, organism-based; design: dose 5 mg/kg, route oral; conditions: in vivo
# [30] = Plasma protein binding in CD1 mouse; type: ADME, cell-free; conditions: read-out: PPB (converted)
# [31] = Cmax in Sprague-Dawley rat at 5 mg/kg, po suspension at pH 6.5; type: ADME, organism-based; design: dose 5 mg/kg, route oral; conditions: in vivo
# [32] = Oral bioavailability in Sprague-Dawley rat at 5 mg/kg suspension at pH 6.5; type: ADME, organism-based; conditions: in vivo
# HT-29 [33] = experiment: Potentiation of gemcitabine-induced anticancer activity in human HT-29 cells xenografted in po treated NCr nude mouse assessed as reduction in tumor volume measured after five cycles with 120 mg/kg, ip gemcitabine at five day intervals; type: functional, organism-based; procedure, shortened: as §2
# Mus musculus [34] = experiment: Toxicity in human HT-29 cells xenografted in NCr nude mouse assessed as body weight change measured after five cycles with 120 mg/kg, ip gemcitabine at five day intervals at 50 mg/kg, po; type: organism-based; conditions: in vivo; procedure, shortened: as §2
# [35] = Clearance in CD1 mouse at 1 mg/kg, iv solution at pH 4.5; type: ADME, organism-based; conditions: in vivo
# [36] = as §3; type: ADME, organism-based; conditions: CD1, mouse, in vivo, 5 mg/kg, pH 6.5
# [37] = as §4; type: ADME, organism-based; conditions: CD1, mouse, in vivo, 5 mg/kg, pH 6.5
# Chain of Acetylcholinesterase (P22303 whole entry): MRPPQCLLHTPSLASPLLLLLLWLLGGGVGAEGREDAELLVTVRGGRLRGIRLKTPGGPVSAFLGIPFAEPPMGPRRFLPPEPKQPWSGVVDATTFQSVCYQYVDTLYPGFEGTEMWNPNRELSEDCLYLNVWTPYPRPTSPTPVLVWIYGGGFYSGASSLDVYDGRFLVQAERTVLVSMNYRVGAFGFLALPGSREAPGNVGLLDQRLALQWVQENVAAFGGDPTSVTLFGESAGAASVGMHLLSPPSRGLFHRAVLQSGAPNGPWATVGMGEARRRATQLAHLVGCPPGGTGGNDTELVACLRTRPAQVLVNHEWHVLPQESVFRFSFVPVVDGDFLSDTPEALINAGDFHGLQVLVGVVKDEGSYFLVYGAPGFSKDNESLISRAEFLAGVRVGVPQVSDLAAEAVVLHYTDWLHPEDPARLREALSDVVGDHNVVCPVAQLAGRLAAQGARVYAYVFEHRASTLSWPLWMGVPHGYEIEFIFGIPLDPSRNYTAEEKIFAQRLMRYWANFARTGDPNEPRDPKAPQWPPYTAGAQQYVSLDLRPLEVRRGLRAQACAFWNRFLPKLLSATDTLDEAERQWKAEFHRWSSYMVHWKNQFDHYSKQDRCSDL
Compound,clearance [1] [mL/min/kg],bioavailability [2] [%],fold change (FC) (HT-29 [3]),Vd [4] [L/kg],clearance [5] [mL/min/kg],Cmax [6] [nM],Vd [7] [L/kg],bioavailability [8] [%],EC10 (HT-29 [9]) [nM],IC50 (Acetylcholinesterase) [nM],Vd [11] [L/kg],AUC [12] [µM·h],fraction unbound [13],IC50 [14] [nM],AUC [15] [µM·h],clearance [17] [mL/min/kg],Vd [18] [L/kg],AUC [19] [µM·h],EC50 [20] [nM],Activity (HT-29 [21]),other results
N#Cc1cc2c(cn1)[nH]c1ncc(-c3ccc(CN4CCC5(CC4)COC5)cc3)cc12,10.9,46.7,> 156,7.55,27.5,86,7.33,34,16,2420,17.1,8.63,0.025,2.5,3.51,30.8,9.63,0.91,72.8,Dose-dependent effect,Activity (Mus musculus [10]): Non-toxic; F (Mus musculus [16]): 48.5%; fraction unbound [22]: 0.049; GI50 (HT-29 [23]): > 2500 nM; Cmax [24]: 200 nM; AUC (Mus musculus [25]): 1.33 µM·h; Activity (HT-29 [26]): 111%; Activity (HT-29 [27]): Dose-dependent effect; fraction unbound [28]: 0.052; Cmax [29]: 191 nM; fraction unbound [30]: 0.038; Cmax [31]: 1100 nM; bioavailability [32]: 116%
N#Cc1cc2c(cn1)[nH]c1ncc(-c3ccc(CN4CCCCC4)cc3)cc12,118,13.1,870,6.35,24.7,44,6.57,43.8,10,333,25.7,6.19,0.047,1,0.101,45.8,23.4,0.869,53.2,Dose-dependent effect,Activity (HT-29 [33]): Dose-dependent effect; Activity (Mus musculus [34]): Non-toxic; clearance [35]: 55.8 mL/min/kg; bioavailability [36]: 86.5%; fraction unbound [22]: 0.117; GI50 (HT-29 [23]): 8700 nM; Cmax [24]: 21 nM; AUC [37]: 2.68 µM·h; fraction unbound [28]: 0.132; Cmax [29]: 386 nM; fraction unbound [30]: 0.05; Cmax [31]: 520 nM; bioavailability [32]: 67.4%
